What was measured:
[1] = Lethality was evaluated after 3h in pentylenetetrazole test in mice at a dose of 85 mg/kg; type: ADME, organism-based; design: dose 85 mg/kg; settings: mouse, in vivo
Procedure, shortened: (§1)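 Male NMRI mice (18-25 g) got compound ip at 119 mg/kg in DMSO (2 mL/kg). At 30 min or 3 h after dosing, pentylenetetrazole in saline was given sc at 85 or 120 mg/kg. Mice were caged singly and watched for 30 min, noting clonic and tonic seizures and deaths. Lethality is given as a percentage.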

[2] = Lethality was evaluated after 0.5 hr in pentylenetetrazole test in mice at a dose of 120 mg/kg; type: ADME, organism-based; design: dose 120 mg/kg; settings: mouse, in vivo; procedure, shortened: as §1
Mus musculus [3] = assay: Clonic seizures was evaluated after 0.5 hr in pentylenetetrazole test in mice at a dose of 85 mg/kg; type: functional
Mus musculus [4] = assay: Clonic seizures was evaluated after 0.5 hr in pentylenetetrazole test in mice at a dose of 120 mg/kg; type: functional
Procedure, shortened: (§2)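 Male NMRI mice (18-25 g). Test compound dissolved in DMSO, given ip at 2 mL/kg. Convulsant given 30 min or 3 h later: pentylenetetrazole (85 or 120 mg/kg) sc in saline, or 3-mercaptopropionic acid 40 mg/kg ip in saline. Mice caged singly and watched 30 min. Clonic and tonic seizures and deaths counted, expressed as % of animals.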

Mus musculus [5] = assay: Compound was tested for anticonvulsant activity in maximal electroshock seizure(MES) test after 3 hours upon intraperitoneal administration to mice; type: functional; settings: ip
Procedure, shortened: (§3)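 Male OF1 mice (15-25 g), free access to water only during testing. Compound given ip and maximal electroshock applied at 30 min or 3 h. Typically 8-10 mice per compound, dose and time point. Screening at initial 0.4 mmol/kg, scored as protected/tested.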

[6] = Lipophilicity value was evaluated; type: physicochemical; settings: RP-HPLC
Procedure, shortened: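 Lipophilicity by RP-HPLC on a C18 column at 1.0 mL/min. Mobile phases were 10-50% […] with 50-90% 0.01 M phosphate buffer pH 7.4. Triplicate runs per eluent. log k_o extrapolated from at least four eluent compositions. ClogP also calculated.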

Mus musculus [7] = assay: Clonic seizures was evaluated after 0.5 hr in 3-mercaptopropionic acid test in mice at a dose of 119 mg/kg; type: functional; procedure, shortened: as §2
Mus musculus [8] = assay: Tonic seizures was evaluated after 3h in pentylenetetrazole test at a dose of 85 mg/kg; type: functional
Procedure, shortened: (§4)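 Male NMRI mice (18-25 g) were dosed ip at 119 mg/kg in DMSO (2 mL/kg). At 30 min or 3 h, pentylenetetrazole in saline was given sc at 85 or 120 mg/kg (the convulsant dose named in each line). Mice were observed individually for 30 min, with clonic and tonic seizures and deaths noted as percent of animals.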

[9] = Lethality was evaluated after 0.5 hr in strychnine test in mice at a dose of 119 mg/kg; type: ADME, organism-based; design: dose 119 mg/kg; settings: mouse, in vivo
Procedure, shortened: (§5)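 Male NMRI mice (18-25 g) got compound ip at 119 mg/kg in DMSO (2 mL/kg). At 30 min or 3 h after dosing, strychnine chlorhydrate in saline (1.2 mg/mL) was injected sc at 1 mL/kg. Mice were caged singly and observed for 30 min, recording seizure onset, tonic seizures and lethality (%).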

[10] = Lethality was evaluated after 3h in strychnine test in mice at a dose of 119 mg/kg; type: ADME, organism-based; design: dose 119 mg/kg; settings: mouse, in vivo; procedure, shortened: as §5
[11] = Lethality was evaluated after 3h in 3-mercaptopropionic acid test in mice at a dose of 119 mg/kg; type: ADME, organism-based; design: dose 119 mg/kg; settings: mouse, in vivo
Procedure, shortened: (§6)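 Male NMRI mice (18-25 g, bred in-house) got test compound ip at 119 mg/kg, dissolved in DMSO and given at 2 mL/kg. At 30 min or 3 h after dosing, 3-mercaptopropionic acid in saline was injected ip at 40 mg/kg. Deaths were recorded and reported as percent lethality.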

Mus musculus [12] = assay: Clonic seizures was evaluated after 3h in pentylenetetrazole test in mice at a dose of 85 mg/kg; type: functional
Mus musculus [13] = assay: Tonic seizures was evaluated after 0.5 hr in pentylenetetrazole test at a dose of 120 mg/kg; type: functional; procedure, shortened: as §4
Mus musculus [14] = assay: Tonic seizures was evaluated after 0.5 hr in strychnine test in mice at a dose of 119 mg/kg; type: functional
Procedure, shortened: (§7)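 Male NMRI mice (18-25 g) were dosed ip at 119 mg/kg in DMSO (2 mL/kg). At 30 min or 3 h, strychnine chlorhydrate in saline was given sc (1.2 mg/mL, 1 mL/kg). Mice were observed individually for 30 min, with tonic seizures and lethality recorded as percent of animals.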

Mus musculus [15] = assay: Tonic seizures was evaluated after 3h in 3-mercaptopropionic acid test in mice at a dose of 119 mg/kg; type: functional
Procedure, shortened: (§8)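 Male NMRI mice (18-25 g) received test agent ip at 119 mg/kg, dissolved in DMSO, 2 mL/kg. 40 mg/kg 3-mercaptopropionic acid in saline was injected ip 30 min or 3 h later. Percentage of animals with tonic seizures was recorded.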

[16] = Lethality was evaluated after 0.5 hr in 3-mercaptopropionic acid test in mice at a dose of 119 mg/kg; type: ADME, organism-based; design: dose 119 mg/kg; settings: mouse, in vivo; procedure, shortened: as §6
Mus musculus [17] = assay: Clonic seizures was evaluated after 3h in 3-mercaptopropionic acid test in mice at a dose of 119 mg/kg; type: functional; procedure, shortened: as §2
[18] = Lethality was evaluated after 0.5 hr in pentylenetetrazole test in mice at a dose of 85 mg/kg; type: ADME, organism-based; design: dose 85 mg/kg; settings: mouse, in vivo; procedure, shortened: as §1
Mus musculus [19] = assay: Tonic seizures was evaluated after 0.5 hr in 3-mercaptopropionic acid test in mice at a dose of 119 mg/kg; type: functional; procedure, shortened: as §8
Mus musculus [20] = assay: Tonic seizures was evaluated after 0.5 hr in pentylenetetrazole test at a dose of 85 mg/kg; type: functional; procedure, shortened: as §4
Mus musculus [21] = assay: Compound was tested for anticonvulsant activity in maximal electroshock seizure(MES) test after 30 min upon intraperitoneal administration to mice; type: functional; settings: ip, 0.5 h; procedure, shortened: as §3
Mus musculus [22] = assay: Tonic seizures was evaluated after 3h in strychnine test in mice at a dose of 119 mg/kg; type: functional; procedure, shortened: as §7

O=C(CNC(=O)OCc1ccccc1)NCc1ccccc1
Lethality [1]: 60%
Lethality [2]: 50%
Clonic seizures (Mus musculus [3]): 67%
Clonic seizures (Mus musculus [4]): 83%
ED50 (Mus musculus [5]): 11.6 mg/kg
Log Ko [6]: 3.5
Clonic seizures (Mus musculus [7]): 83%
Tonic seizures (Mus musculus [8]): 70%
Lethality [9]: 17%
Lethality [10]: 80%
Lethality [11]: 30%
Clonic seizures (Mus musculus [12]): 80%
Tonic seizures (Mus musculus [13]): 0%
Tonic seizures (Mus musculus [14]): 33%
Tonic seizures (Mus musculus [15]): 0%
Lethality [16]: 0%
Clonic seizures (Mus musculus [17]): 100%
Lethality [18]: 22%
Tonic seizures (Mus musculus [19]): 17%
Tonic seizures (Mus musculus [20]): 0%
ED50 (Mus musculus [21]): 4.8 mg/kg
Tonic seizures (Mus musculus [22]): 80%

Reference: ChEMBL document CHEMBL1131201, “N-(benzyloxycarbonyl)glycine esters and amides as new anticonvulsants” (J Med Chem, 1998)
